Experimental data from ChEMBL document CHEMBL3751780, “Rational design, synthesis and in vitro evaluation of allylidene hydrazinecarboximidamide derivatives as BACE-1 inhibitors” (Bioorg Med Chem Lett, 2016).
Activity calls are given as the source filed them. The rule behind the calls is not given here.

How the values were obtained:
[1] = Cytotoxicity against human […] cells at 10 uM after 24 hrs by MTT assay; type: cell-based
Beta-secretase 1 [2] = biological target: T1, Beta-secretase 1 (Homo sapiens, UniProt P56817); test: Inhibition of human BACE1 (1 to 460 residues) using APP-based peptide as substrate at 10 uM incubated for 60 mins by FRET analysis
T1 sequence (P56817 whole entry, the tested form may be a part): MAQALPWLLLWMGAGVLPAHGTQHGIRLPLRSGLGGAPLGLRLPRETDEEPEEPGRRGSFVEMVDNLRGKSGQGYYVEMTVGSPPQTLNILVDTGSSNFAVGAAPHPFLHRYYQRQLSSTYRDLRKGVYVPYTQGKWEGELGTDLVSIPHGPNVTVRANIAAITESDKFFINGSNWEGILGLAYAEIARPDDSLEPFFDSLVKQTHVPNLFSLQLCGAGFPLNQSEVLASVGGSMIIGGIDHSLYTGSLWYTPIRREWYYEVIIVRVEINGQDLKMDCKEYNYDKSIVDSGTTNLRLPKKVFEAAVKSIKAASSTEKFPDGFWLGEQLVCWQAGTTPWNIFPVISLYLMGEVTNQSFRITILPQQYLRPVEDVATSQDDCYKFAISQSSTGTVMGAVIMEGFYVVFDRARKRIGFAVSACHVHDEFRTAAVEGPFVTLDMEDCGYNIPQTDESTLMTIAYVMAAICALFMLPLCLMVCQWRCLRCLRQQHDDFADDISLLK
Summary of the method: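 Measured by FRET. Test compounds were screened at one fixed concentration and reported as percent inhibition, given as mean ± SD of triplicate experiments performed independently.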

Beta-secretase 1 [3] = biological target: T1, Beta-secretase 1; test: Inhibition of human BACE1 (1 to 460 residues) using APP-based peptide as substrate incubated for 60 mins by FRET analysis

| SMILES | inhibition (Beta-secretase 1 [2]) | IC50 (Beta-secretase 1 [3]) [µM] | Activity [1] |
| --- | --- | --- | --- |
| N=C(N)N/N=C(/C=C/c1ccccc1)c1ccc(Cl)cc1 | 18% | – | Non-toxic |
| CN(C)c1ccc(/C=C/C(=N/NC(=N)N)c2cccc([N+](=O)[O-])c2)cc1 | 28% | – | Non-toxic |
| N=C(N)N/N=C(/C=C/c1ccccc1)c1cccc(O)c1 | – | – | Non-toxic |
| COc1ccc(C(/C=C/c2cc(OC)ccc2OC)=N\NC(=N)N)cc1 | 10.3% | – | Non-toxic |
| N=C(N)N/N=C(/C=C/c1ccccc1)c1ccc([N+](=O)[O-])cc1 | 13.5% | – | Non-toxic |
| CN(C)c1ccc(/C=C/C(=N/NC(=N)N)c2ccc([N+](=O)[O-])cc2)cc1 | 23.9% | – | Non-toxic |
| N=C(N)N/N=C(/C=C/c1cccc([N+](=O)[O-])c1)c1cccc(Br)c1 | 10.8% | – | Non-toxic |
| N=C(N)N/N=C(/C=C/c1cccc([N+](=O)[O-])c1)c1ccc([N+](=O)[O-])cc1 | 62.1% | – | Non-toxic |
| N=C(N)N/N=C(/C=C/c1cccc([N+](=O)[O-])c1)c1ccc(Cl)cc1Cl | 5.4% | – | Non-toxic |
| COc1ccc(C(/C=C/c2cccc([N+](=O)[O-])c2)=N\NC(=N)N)cc1 | 11% | – | Non-toxic |
| N=C(N)N/N=C(/C=C/c1ccccc1)c1cccc([N+](=O)[O-])c1 | 23.4% | – | Non-toxic |
| N=C(N)N/N=C(/C=C/c1ccccc1)c1ccccc1 | 10.8% | – | Non-toxic |
| Cc1ccc(C(/C=C/c2ccc(N(C)C)cc2)=N\NC(=N)N)cc1 | 10.8% | – | Non-toxic |

Continued, in another order:

| inhibition (Beta-secretase 1 [2]) | IC50 (Beta-secretase 1 [3]) [µM] | SMILES | Activity [1] |
| --- | --- | --- | --- |
| 42.1% | – | COc1ccc(/C=C/C(=N/NC(=N)N)c2ccccc2)cc1OC | Non-toxic |
| 25.9% | – | COc1ccc(/C=C/C(=N/NC(=N)N)c2cccc(Br)c2)cc1OC | Non-toxic |
| 23.9% | – | COc1ccc(OC)c(/C=C/C(=N/NC(=N)N)c2cccc(Br)c2)c1 | Non-toxic |
| 47.9% | – | N=C(N)N/N=C(/C=C/c1cccc([N+](=O)[O-])c1)c1ccccc1 | Non-toxic |
| 21.8% | – | COc1ccc(/C=C/C(=N/NC(=N)N)c2ccc(Cl)cc2Cl)cc1OC | Non-toxic |
| 61.2% | – | COc1ccc(/C=C/C(=N/NC(=N)N)c2ccc([N+](=O)[O-])cc2)cc1OC | Non-toxic |
| 32.6% | – | COc1ccc(OC)c(/C=C/C(=N/NC(=N)N)c2ccccc2)c1 | Non-toxic |
| 45.8% | – | COc1ccc(/C=C/C(=N/NC(=N)N)c2cccc([N+](=O)[O-])c2)cc1OC | Non-toxic |
| 78.2% | 6.42 | COc1ccc(/C=C/C(=N/NC(=N)N)c2ccc(Cl)cc2)cc1OC | Non-toxic |
| inactive | – | CN(C)c1ccc(/C=C/C(=N/NC(=N)N)c2ccccc2)cc1 | Non-toxic |
